Assay results as given in ChEMBL document CHEMBL3992532, “Structure-Based Design of Macrocyclic Factor XIa Inhibitors: Discovery of the Macrocyclic Amide Linker” (J Med Chem, 2017).

Assays:
Coagulation factor XI [1] = target: T1, Coagulation factor XI (Homo sapiens, UniProt P03951); experiment: Inhibition of human coagulation factor 11a using pyroGlu-Pro-Arg-pNA as substrate after 10 to 120 mins at 25 degC by spectrophotometric method
[2] = Half life in human liver microsomes; assay type: ADME, microsome
Plasma = experiment: Anticoagulant activity in human plasma assessed as concentration required to produce 50% increase in activated partial thromboplastin time; assay type: functional
How it was run: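 Citrated (one-tenth volume 0.11 M) plasma from healthy volunteers, spun 2,000 g 10 min, kept on ice; 10 mM DMSO stock diluted in plasma, up to 7 concentrations; aPTT on automated coagulometer, duplicates as mean ratio to baseline; EC1.5x (50% prolongation) by linear interpolation, as total plasma concentration.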

Coagulation factor XI [3] = target: T1, Coagulation factor XI; experiment: Inhibition of human coagulation factor 11a using pyroGlu-Pro-Arg-pNA as substrate after 10 to 120 mins at 37 degC by spectrophotometric method
How it was run: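 Purified human proteases, 37 °C; reaction started by adding enzyme to substrate (up to 4× Km) ± inhibitor; compound from DMSO, 1% DMSO final except where noted. […] Buffers: FXIa, chymotrypsin, tPA, plasmin, urokinase in 50 mM HEPES pH 7.4, 145 mM NaCl, 5 mM KCl, 0.1% PEG 8000; FXa, thrombin, trypsin, plasma kallikrein, aPC in 100 mM Na phosphate pH 7.4, 200 mM NaCl, 0.5% PEG 8000; FIXa in 50 mM Tris pH 7.4, 100 mM NaCl, 5 mM CaCl2, 0.5% PEG 8000, 2% DMSO.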

[4] = Half life in dog liver microsomes; assay type: ADME, Canis lupus familiaris, microsome
Canis familiaris [5] = experiment: Oral bioavailability in Beagle dog at 0.4 mg/kg administered via gavage as cassette dose by LC-MS/MS method; assay type: ADME, organism-based, Canis lupus familiaris; conditions: in vivo
How it was run: (§1)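 Dog PK vehicles as footnoted: iv in 70% PEG 400/20% water/10% ethanol; po either 70% PEG 400/20% TPGS/10% ethanol or the same PEG 400/water/ethanol vehicle used for iv.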

Canis familiaris [6] = experiment: AUC in Beagle dog at 0.4 mg/kg, po administered via gavage as cassette dose by LC-MS/MS method; assay type: ADME, organism-based, Canis lupus familiaris; conditions: in vivo; how it was run: as §1
[7] = Volume of distribution at steady state in Beagle dog at 0.2 mg/kg, iv administered as 10 mins infusion or 0.4 mg/kg, po via gavage administered as cassette dose by LC-MS/MS method; assay type: ADME, organism-based, Canis lupus familiaris; conditions: in vivo, read-out: Vdss; how it was run: as §1
[8] = Half life in Beagle dog at 0.2 mg/kg, iv administered as 10 mins infusion or 0.4 mg/kg, po via gavage administered as cassette dose by LC-MS/MS method; assay type: ADME, organism-based, Canis lupus familiaris; conditions: in vivo; how it was run: as §1

T1 sequence (P03951 19-387 limits assumed): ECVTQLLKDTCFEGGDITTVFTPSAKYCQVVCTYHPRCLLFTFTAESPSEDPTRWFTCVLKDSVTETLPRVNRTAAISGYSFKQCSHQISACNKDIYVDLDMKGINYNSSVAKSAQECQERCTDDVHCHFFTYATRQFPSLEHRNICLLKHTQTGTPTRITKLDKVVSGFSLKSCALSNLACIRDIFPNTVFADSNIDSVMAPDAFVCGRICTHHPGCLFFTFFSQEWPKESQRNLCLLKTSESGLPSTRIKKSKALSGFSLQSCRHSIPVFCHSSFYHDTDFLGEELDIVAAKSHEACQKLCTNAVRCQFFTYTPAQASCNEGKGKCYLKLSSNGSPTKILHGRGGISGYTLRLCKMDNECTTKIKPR
T1 sequence (P03951 388-625 limits assumed): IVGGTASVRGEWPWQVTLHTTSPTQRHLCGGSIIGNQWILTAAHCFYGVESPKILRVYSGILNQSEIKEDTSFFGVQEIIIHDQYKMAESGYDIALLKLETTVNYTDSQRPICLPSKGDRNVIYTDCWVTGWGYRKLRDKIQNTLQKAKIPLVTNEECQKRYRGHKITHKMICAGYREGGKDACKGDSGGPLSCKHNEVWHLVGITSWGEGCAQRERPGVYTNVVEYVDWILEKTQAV

Compound | Ki (Coagulation factor XI [3]) | EC1.5 (Plasma) | other results
COC(=O)Nc1ccc2c(c1)OCCCCC[C@H](NC(=O)/C=C/c1cc(Cl)ccc1-n1cnnn1)c1nc-2c[nH]1 |  |  | Ki (Coagulation factor XI [1]): 420 nM
COC(=O)Nc1ccc2c(c1)CCCCCCC[C@H](NC(=O)/C=C/c1cc(Cl)ccc1-n1cnnn1)c1nc-2c[nH]1 | 600 nM |  | 
COC(=O)Nc1ccc2c(c1)NC(=O)C/C=C/C[C@H](NC(=O)/C=C/c1cc(Cl)ccc1-n1cnnn1)c1nc-2c[nH]1 | 264 nM | >40 µM | 
COC(=O)Nc1ccc2c(c1)NC(=O)CC/C=C\C[C@H](NC(=O)/C=C/c1cc(Cl)ccc1-n1cnnn1)c1nc-2c[nH]1 |  | 12 µM | 
COC(=O)Nc1ccc2c(c1)CCCC/C=C/C[C@H](NC(=O)/C=C/c1cc(Cl)ccc1-n1cnnn1)c1nc-2c[nH]1 | 184 nM | >40 µM | 

Continued, in another order:

Ki (Coagulation factor XI [3]) | Compound | EC1.5 (Plasma) | other results
3.8 nM | COC(=O)Nc1ccc2c(c1)NC(=O)OCCCC[C@H](NC(=O)/C=C/c1cc(Cl)ccc1-n1cnnn1)c1nc-2c[nH]1 | 0.86 µM | half-life [2]: 62 min
159 nM | COC(=O)Nc1ccc2c(c1)OCCCCCC[C@H](NC(=O)/C=C/c1cc(Cl)ccc1-n1cnnn1)c1nc-2c[nH]1 |  | half-life [4]: 88 min; F (Canis familiaris [5]): 17%; AUC (Canis familiaris [6]): 119 nM·h; Vd [7]: 2.2 L/kg; half-life [8]: 126 min
0.88 nM | COC(=O)Nc1ccc2c(c1)NC(=O)OC/C=C/C[C@H](NC(=O)/C=C/c1cc(Cl)ccc1-n1cnnn1)c1nc-2c[nH]1 | 0.45 µM | half-life [2]: 69 min
3920 nM | COC(=O)Nc1ccc2c(c1)OCCC/C=C/C[C@H](NC(=O)/C=C/c1cc(Cl)ccc1-n1cnnn1)c1nc-2c[nH]1 |  | 
76 nM | COC(=O)Nc1ccc2c(c1)OCCCCCC[C@H](NC(=O)/C=C/c1cc(Cl)ccc1-n1cnnn1)c1nc-2c(Cl)[nH]1 | >40 µM | 
